Sampled rows, rich in hits. Any-hit rate of the full collection: about 1.4%.
CDK5 p35 inh: CDK5/p35 (human) kinase inhibition. Q00535+Q15078. Recombinant CDK5/p35, ADP-Glo luminescence, 60 min. inhibition, % at 10 µM. 330,000 tested, 0.01% active;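 active = highest replicate inhibition of at least 50% and at least 75% of replicates reaching 50%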;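 also: plate controls were DMSO neutral control for no effect and GW8510 at 10 µM for full effect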
Target sequence (Q00535 whole entry, looked up): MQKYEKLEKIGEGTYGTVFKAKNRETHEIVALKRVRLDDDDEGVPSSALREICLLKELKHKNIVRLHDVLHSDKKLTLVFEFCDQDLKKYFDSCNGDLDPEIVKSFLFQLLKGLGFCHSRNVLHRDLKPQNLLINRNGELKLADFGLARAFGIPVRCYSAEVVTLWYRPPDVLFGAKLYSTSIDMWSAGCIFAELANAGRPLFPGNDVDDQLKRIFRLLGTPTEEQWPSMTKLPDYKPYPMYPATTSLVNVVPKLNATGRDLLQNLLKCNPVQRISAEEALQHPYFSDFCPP
Target sequence (Q15078 whole entry, looked up): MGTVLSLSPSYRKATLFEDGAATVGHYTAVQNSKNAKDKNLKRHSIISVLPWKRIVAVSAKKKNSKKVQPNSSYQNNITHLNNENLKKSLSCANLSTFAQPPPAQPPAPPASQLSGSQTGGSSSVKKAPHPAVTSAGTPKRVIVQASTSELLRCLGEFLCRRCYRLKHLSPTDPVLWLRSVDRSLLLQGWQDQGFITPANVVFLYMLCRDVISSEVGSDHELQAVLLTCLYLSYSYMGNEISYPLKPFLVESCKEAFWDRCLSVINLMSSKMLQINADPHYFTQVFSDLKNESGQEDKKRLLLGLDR
PvdQ inh: blocks Pseudomonas aeruginosa PvdQ acylase activity; purified PvdQ acylase, fluorescence plate reader; inhibition, % at 10 µM; 340,000 tested, 0.063% active; in the data active = inhibition above about 30%, passing the limit was not always enough;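 also: 0% = vehicle neutral wells and 100% = reference inhibitor wells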
CAL PDZ FP-1: blocks peptide binding to the human CAL PDZ domain. Q9HD26. purified CAL PDZ, TMR-peptide fluorescence polarization, 1 h. inhibition, % at 24.9 µM. 300,000 tested, 0.92% active. AID 602252;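 active = mean inhibition of at least 30% with at least half of replicates also reaching 30%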;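 also: 0% = DMSO neutral control and 100% = excess unlabeled competitor peptide PRC23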
Vif inh: blocks HIV Vif function; HEK293T cells, Vif self-association by quenched fluorescence, imaging, 24 h; AID 602346; 340,000 tested, 0.35% active; inhibition, % at 7.49 µM; in the data active = inhibition above about 50%, passing the limit was not always enough
Glyco luc inh: blocks N-linked glycosylation in D54 reporter cells; 360,000 tested, 0.23% active; D54 ERlucT glycosylation luciferase reporter, 24 h; percent of 100 nM tunicamycin response; AID 588692; reporter increase, % at 12.5 µM;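 active = mean luciferase reporter signal, scaled so untreated is 0 and the glycosylation-blocking control 100, at or above a set limit in every replicate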;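 also: luciferase carries N-glycosylation sites so blocking glycosylation raises the light; 0% = median of neutral control wells and 100% = median of 100 nM tunicamycin wells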
CAL PDZ FP-2: human CAL PDZ-peptide interaction inhibition; Q9HD26; purified CAL PDZ, TMR-peptide fluorescence polarization, 1 h; inhibition, % at 20 µM; 330,000 tested, 0.02% active; AID 504414;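 active = highest replicate inhibition of at least 40%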;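 also: plate controls were DMSO neutral control wells for no effect and unlabeled competitor peptide control wells for full effect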
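System: tagged CAL PDZ domain. Schedule: 1 h room-temperature incubation prior to read. Signal: fluorescence polarization (mP). Measure: percent inhibition from loss of millipolarization.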
Active calls of the source: *; · = not tested or not shown; ! = not active in a repeat.

SMILES	CDK5 p35 inh	PvdQ inh	CAL PDZ FP-1	Vif inh	Glyco luc inh	CAL PDZ FP-2
Cc1cc(F)ccc1NCc1ccc([N+](=O)[O-])cc1	-2	-9	46*	26	-2	-1
O=C(NCC1CC1)NC(=O)c1c(F)cccc1Cl	0	-15	3	50*	2	0
COc1ccc(F)cc1C1=CC(=O)C[C@H](c2ccc3c(c2)OCO3)C1	-1	-2	-6	-1	30*	-1
CS(=O)(=O)c1ccc(NS(=O)(=O)c2ccc(Cl)c(C(=O)NCc3ccco3)c2)cc1	-2	8	-4	·	4	-1
CCN(CC(=O)NCc1cccs1)C(=O)c1cc(=O)[nH]c2ccccc12	-1	-10	74*	-5	2	0
COCc1[nH][nH]c(=O)c1/C=N/N1CCOCC1	-3	-14	43*	-1	0	-1
Cc1cc(C)c2c(CN3CCCCC3)cc(=O)oc2c1	0	-1	2	4	-3	-1
COc1ccccc1N=Nc1c(C)[nH]n(-c2ccccc2)c1=O	8	4	1	-5	0	0
CCCCCc1ccc(-c2cn(CN3C(=O)c4ccccc4C3=O)nn2)cc1	1	13	-4	65*	4	0
CCCCN1CC(COCc2ccccc2)Oc2ccccc2S1(=O)=O (stereo unspecified)	-2	14	-1	18	-1	0
COc1cccc(-c2cc(C(=O)Nc3ccn(Cc4ccc(C)cc4)n3)no2)c1	3	-15	38*	-6	-2	·
O=C(Nc1ccccn1)Nc1ccccc1Cl	-2	-8	31*	-3	1	3
CCOC(=O)C1=CCN(S(=O)(=O)c2ccccc2Br)C1c1cccc(F)c1 (stereo unspecified)	·	·	·	·	0	·
COc1cc(C2CC(=O)C3=C(C2)Nc2ncnn2C3c2cccs2)cc(OC)c1OC (stereo unspecified)	·	·	·	20	4	·
COc1ccc2[nH]c(CN3CCN(CC(C)C)C(CCO)C3)c(C)c2c1 (stereo unspecified)	-3	-22	-2	1	-1	0
O=C1NC[C@H](Cc2ccc(O)cc2)N(C[C@H]2CCCN2C[C@H](Cc2ccc(O)cc2)N2C[C@H](Cc3ccc(O)cc3)N(CCc3ccccc3)C(=O)C2=O)C1=O	·	·	·	13	5	·
CN(C)C1(CNC(=O)C2CCC(=O)N(CCc3ccc(Cl)cc3)C2)CCCCC1 (stereo unspecified)	-1	-4	-5	-5	-3	88*
CC(C)(C)OC(=O)NN1CC(=O)N2[C@@H](Cc3c([nH]c4ccccc34)C2(C)C)C1=O	5	-17	1	-7	-2	-3
CC(=O)N1c2ccc(S(=O)(=O)NCC3CCC(C(=O)Nc4cc(C)ccn4)CC3)cc2CC1C (stereo unspecified)	0	-8	-4	-17	-1	-2
C=CCNc1oc(-c2ccco2)nc1S(=O)(=O)c1ccccc1	0	0	·	-3	0	-1
CN(CC(=O)NCc1ccc(F)cc1)CC(=O)Nc1ccc(Cl)c(C(F)(F)F)c1	0	11	·	-11	2	0
O=C(Nc1ccc2[nH]c(=O)[nH]c2c1)c1cc(F)c(F)cc1Cl	0	-13	55*	5	-1	0
Nc1ccc(C(=O)OCCc2ccccc2)cc1	-1	-6	-1	-13	-12	1
O=C(c1cccc(F)c1F)N1CCCC1	-2	-4	·	-10	1	0
Cc1ccc(NS(=O)(=O)c2cccc(C(=O)NC3CCN(Cc4ccccc4)CC3)c2)cc1	-1	-12	89*	-4	-9	-1
SMILES	CDK5 p35 inh	PvdQ inh	CAL PDZ FP-1	Vif inh	Glyco luc inh	CAL PDZ FP-2
CCOc1ccc(N(C(=O)c2snc(C(N)=O)c2N)C(C(=O)NC2CCCC2)c2ccncc2)cc1 (stereo unspecified)	-1	-9	-7	5	6	0
CC1=CC(C)(C)Nc2ccc(OC(=O)C(Cc3ccccc3)N3C(=O)c4ccccc4C3=O)cc21 (stereo unspecified)	0	-17	68*	21	2	-1
O=C(CNCc1ccc(Cl)cc1)Nc1cc(S(=O)(=O)N2CCCC2)ccc1Cl	1	-12	-2	1	0	-1
COCCN(Cc1cc2cc3c(cc2nc1Cl)OCO3)C(=O)c1ccc(C)cc1	-1	-1	-1	-18	13	-3
CSc1nc(Cl)cc(=O)[nH]1	1	3	-2	5	2	-1
CC(C)(C)CC(=O)NC(=S)Nc1ccccc1[N+](=O)[O-]	-4	-14	101*	2	-1	0
COc1cc(-c2nnc(-c3cc(OC)c(OC)c(OC)c3)o2)cc(OC)c1OC	2	-30	44*	-1	-1	-2
Cc1cc(NS(=O)(=O)c2ccc(NC(=O)CSc3nc4ncc(Br)cc4[nH]3)cc2)nc(C)n1	7	-18	-6	9	1	-3
COc1ccc(N(CC(=O)NC2CCS(=O)(=O)C2)S(=O)(=O)c2cc(C)ccc2C)cc1 (stereo unspecified)	0	5	-2	13	0	0
Cc1ccc(NC(=O)NNC(=O)c2ccc3c(c2)NC(=O)C(C)(C)O3)cc1	1	-10	-3	-1	1	-4
O=C(NCCc1ccccc1)c1ccccc1SCC(=O)N1CCCC1	2	-10	-2	·	-3	-2
Cn1nc(C(C)(C)C)cc1C(=O)NCc1ccc2c(c1)OCO2	-1	6	1	-20	-2	-2
CC(CC(=O)Nc1ccc(Cl)c(S(=O)(=O)N2CCOCC2)c1)c1ccccc1 (stereo unspecified)	3	-10	-1	-24	-4	-2
C[C@@]12C(=O)Nc3ccc(Cl)cc3C(=O)N1[C@H]1c3cc(Cl)ccc3OC[C@@H]1[C@@H]2c1ccccc1	-3	-13	-4	1	17	-1
CC(=O)Nc1ccc(S(=O)(=O)NC(CC(=O)NCCC2=CCCCC2)C(C)C)cc1 (stereo unspecified)	-1	-11	45*	19	-2	0
CN(C)CCc1cc2c(c3c1ccc1ccccc13)OCO2	1	12	1	-1	78*	1
Cc1cccc(C(=O)Nc2ccc(C(=O)c3ccncc3)cc2)c1	·	·	·	7	0	·
COc1ccc(C2NCCc3cc(OC)c(OC)cc32)cc1OC (stereo unspecified)	0	-11	60*	-6	5	1
O=[N+]([O-])c1ccc(Sc2n[nH]c(-c3ccc(Cl)cc3Cl)n2)nc1	0	-19	43*	9	1	·
c1ccc(CSc2nc3ncccn3n2)cc1	-1	-12	-3	-5	-2	0
CC1=C(/C=C/C(C)=C/C=C/C(C)=C/C(=O)Nc2ccc(O)cc2)C(C)(C)CCC1	-1	9	-5	50*!	1	-1

Screening data from PubChem BioAssay.
